Screens: PubChem, Johns Hopkins Ion Channel Center
MrgX1 allo act: positive allosteric modulators of MrgX1, primary screen, HEK293 cells, Fluo-4 calcium flux; Mas-related G-protein coupled receptor member X1 (Homo sapiens), Q96LB2; FDSS; active compounds read high; B-score at 10 µM; 0.63% of 310,000 active; AID 588675, 2011;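 active means plate-corrected calcium response at least 3 library SD above typical, normal starting fluorescence, not activating the receptor alone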;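 further: compound read alongside a low EC10 to EC30 dose of BAM8-22 agonist; peak minus trough fluorescence over baseline measured at the second addition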
Target sequence (Q96LB2 whole entry, looked up): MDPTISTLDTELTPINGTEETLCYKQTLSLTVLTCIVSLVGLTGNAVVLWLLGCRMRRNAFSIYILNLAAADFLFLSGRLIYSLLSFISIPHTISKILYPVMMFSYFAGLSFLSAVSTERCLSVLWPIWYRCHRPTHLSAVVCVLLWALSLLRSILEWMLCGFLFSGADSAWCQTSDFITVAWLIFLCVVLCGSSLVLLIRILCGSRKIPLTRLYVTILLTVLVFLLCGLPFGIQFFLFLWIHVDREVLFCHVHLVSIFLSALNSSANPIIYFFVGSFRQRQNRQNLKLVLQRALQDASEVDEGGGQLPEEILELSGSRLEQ
RGS4 block: RGS4 inhibitors, primary screen, cell-based, HEK293 M3R inducible RGS4, calcium flux | B-score at 10 µM | 0.45% of 310,000 active | Fluo-4 calcium flux; active compounds read high; triggered by carbachol at its EC20 | Regulator of G-protein signaling 4 (Homo sapiens), P49798;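 active means B-score, a plate-corrected calcium signal, over three deviations above library mean, with baseline fluorescence within five deviations of library mean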;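 further: RGS4 expression induced by doxycycline in cells with stable M3 receptor; B-score is computed from the integrated fluorescence ratio over baseline after carbachol; higher B-score means a larger calcium signal and so more RGS4 inhibition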
Target sequence (P49798 whole entry, looked up): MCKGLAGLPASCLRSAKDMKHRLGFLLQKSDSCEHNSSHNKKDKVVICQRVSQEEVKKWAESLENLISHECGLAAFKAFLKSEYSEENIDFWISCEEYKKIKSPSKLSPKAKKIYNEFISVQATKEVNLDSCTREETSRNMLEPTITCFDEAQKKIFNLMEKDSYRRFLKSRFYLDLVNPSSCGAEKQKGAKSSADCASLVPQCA
MrgX1 antag: antagonists of human MrgX1 receptor, primary screen, HEK293 cells, Fluo-4 calcium flux; BAM8-22 antagonism; active compounds read low; B-score at 10 µM; 1.3% of 310,000 active; AID 588676, 2011;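 active means calcium-response B-score plate-corrected more than 3 library SD below zero, starting fluorescence within 5 deviations, no agonist response on first addition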;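 further: peak minus trough fluorescence over baseline after final BAM8-22 challenge near maximal dose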
RGS4 act: RGS4 potentiators or activators, primary screen, cell-based, HEK293 M3R inducible RGS4, calcium flux; carbachol calcium flux Fluo4; active compounds read low; B-score at 10 µM; 0.92% of 310,000 active;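 active means B-score of the integrated calcium signal more than 4 SD below the library mean, with starting fluorescence not abnormally high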;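 further: negative B-score means reduced calcium response which marks RGS4 activation or potentiation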
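Test system: HEK293 cells with stable M3R and inducible RGS4; also added: carbachol at ECmax as muscarinic agonist stimulus; schedule: dye loading 30 min 37 °C, buffer rest 30 min RT; technique: kinetic calcium fluorescence imaging with Fluo4-AM dye, 2 µM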
MrgX1 ag: agonists of human MrgX1 receptor, primary screen, HEK293 cells, Fluo-4 calcium flux. Mas-related G-protein coupled receptor member X1 (Homo sapiens), Q96LB2. AID 588627, 2011. 0.44% of 310,000 active. B-score at 10 µM. Fluo-4 calcium fluorescence, agonist mode; active compounds read high;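 active means calcium response B-score plate-corrected fluorescence ratio at least 3 library SD, with starting fluorescence B-score inside 5 SD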
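Material: MrgX1-expressing HEK293 cells; input: 15,000 cells per well; doses: test compound given as first of three sequential additions; schedule: overnight plating before 1 h dye loading; technique: Fluo-4 NW calcium-flux fluorescence, kinetic read; evaluation: baseline-normalised fluorescence change ratio, B-scored; control set: plate-wise positive and negative controls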
* hit, by the source's call. Most compounds without a hit are left out; they make up all but 3.5% or so of the library.

Screening COc1ccccc1/C=N/N=C(/N)N[N+](=O)[O-] returned MrgX1 allo act inactive, RGS4 block inactive, MrgX1 antag -7.7*, RGS4 act inactive and MrgX1 ag inactive.
`CCC1C(C#N)=C(N)Oc2c1c(=O)oc1ccccc21` (configuration not stated) gave MrgX1 allo act inactive, RGS4 block inactive, MrgX1 antag inactive, RGS4 act inactive and MrgX1 ag inactive.
`Cc1cc(OCC(=O)N2CCC(C(N)=O)CC2)c2c3c(c(=O)oc2c1)CCCC3` gave MrgX1 allo act inactive, RGS4 block inactive, MrgX1 antag inactive, RGS4 act inactive and MrgX1 ag inactive.
Screening CC[C@@H]1C(=O)OC[C@@H]1Cc1cncn1C returned MrgX1 allo act 8.7*, MrgX1 antag inactive and MrgX1 ag inactive.
Cc1cc(N2CCCCC2)ccc1C=C1C(=O)N(C)C(=S)N(C)C1=O was read as MrgX1 allo act inactive, RGS4 block inactive, MrgX1 antag inactive, RGS4 act inactive and MrgX1 ag inactive.
Screening Cc1ccnc(NS(=O)(=O)c2ccc(N=Cc3c(O)n(C)c(=O)n(C)c3=O)cc2)n1 returned MrgX1 allo act 6.6*, RGS4 block inactive, MrgX1 antag inactive, RGS4 act inactive and MrgX1 ag inactive.
`C=C(C)[C@@H]1C2C(=O)O[C@H]1[C@H]1OC(=O)[C@@]34OC3C[C@]2(O)[C@@]14C` (some centres not stated) gave MrgX1 allo act inactive, MrgX1 antag -6.4* and MrgX1 ag inactive.
CCN(CC)c1ccc(/C=C2/C(=O)NC(=O)N(CC3CCCO3)C2=O)cc1 (configuration not stated) was read as MrgX1 allo act inactive, RGS4 block inactive, MrgX1 antag -4.5*, RGS4 act inactive and MrgX1 ag inactive.
O=C1NC(=O)N(c2ccc(Cl)cc2)C(=O)/C1=C\c1ccc(Sc2nc3ccccc3[nH]2)o1 was read as MrgX1 allo act 17*, RGS4 block inactive, MrgX1 antag inactive, RGS4 act inactive and MrgX1 ag inactive.
`O=C([O-])c1ccc(-[n+]2c(-c3ccccc3)cc(-c3ccccc3)cc2-c2ccccc2)cc1` gave MrgX1 allo act inactive, RGS4 block inactive, MrgX1 antag inactive, RGS4 act inactive and MrgX1 ag inactive.
For CNCC(O)c1cc(OCc2ccccc2)c(OCc2ccccc2)cc1F (configuration not stated) the results were MrgX1 allo act inactive, RGS4 block inactive, MrgX1 antag inactive, RGS4 act inactive and MrgX1 ag inactive.
For O=[N+]([O-])c1ccc(NC2CCCC2)c2ccncc12 the results were MrgX1 allo act inactive, RGS4 block inactive, MrgX1 antag inactive, RGS4 act inactive and MrgX1 ag inactive.
For CCC(C(=O)N1CCC2(CC1)OCCO2)n1c2ccccc2c2nc(=O)cc(C)n21 (configuration not stated) the results were MrgX1 allo act inactive, RGS4 block inactive, MrgX1 antag inactive, RGS4 act inactive and MrgX1 ag inactive.
For Cc1ccc(C[n+]2c(-c3ccc(C)cc3)cc(-c3ccc(C)cc3)cc2-c2ccc(C)cc2)cc1 the results were MrgX1 allo act inactive, RGS4 block inactive, MrgX1 antag -13*, RGS4 act -7.2* and MrgX1 ag inactive.
`CC(C)OP(=O)(Oc1ccc(C(O)C(Cl)(Cl)Cl)cc1)OC(C)C` (configuration not stated) gave MrgX1 allo act inactive, RGS4 block inactive, MrgX1 antag inactive, RGS4 act inactive and MrgX1 ag inactive.
For CN1Cc2c(c(C#N)c(N)n(C)c2=S)CC1(C)C the results were MrgX1 allo act inactive, RGS4 block inactive, MrgX1 antag inactive, RGS4 act -9.3* and MrgX1 ag inactive.
Screening COC(=O)C1C2c3ccccc3OC1(C)N=c1s/c(=C/c3cn(C)nc3C)c(=O)n12 (configuration not stated) returned MrgX1 allo act 7.1*, RGS4 block inactive, MrgX1 antag inactive, RGS4 act inactive and MrgX1 ag inactive.
`CCCCCc1nc2c(c(=O)c3ccccc3n2C)c(=O)n1C1CCCCCC1` gave MrgX1 allo act inactive, RGS4 block inactive, MrgX1 antag inactive, RGS4 act inactive and MrgX1 ag inactive.
Screening CCN(CC)C(=O)c1ccc2c(c1)C1C(Cl)C(Sc3ccccc3[N+](=O)[O-])CC1C(C(=O)O)N2 (configuration not stated) returned MrgX1 allo act inactive, RGS4 block inactive, MrgX1 antag -6.7*, RGS4 act inactive and MrgX1 ag inactive.
Screening O=C(/C=C/c1ccc(Cl)cc1)NC(=S)N1C[C@H]2C[C@H](C1)c1cccc(=O)n1C2 returned MrgX1 allo act inactive, RGS4 block inactive, MrgX1 antag inactive, RGS4 act inactive and MrgX1 ag inactive.
Screening O=C1NC(=S)N(c2ccc(F)cc2)C(=O)/C1=C/c1ccccc1O returned MrgX1 allo act inactive, RGS4 block inactive, MrgX1 antag inactive, RGS4 act inactive and MrgX1 ag inactive.
For CCOc1cccc(=NC2CCCCC2)c2c(C)n(C)c(C)c12 the results were MrgX1 allo act inactive, RGS4 block inactive, MrgX1 antag -6*, RGS4 act inactive and MrgX1 ag inactive.
`O=C1NC(=O)N(c2ccccc2F)C(=O)/C1=C/c1cn(CC(=O)N2CCOCC2)c2ccccc12` gave MrgX1 allo act inactive, RGS4 block 9.9*, MrgX1 antag inactive, RGS4 act inactive and MrgX1 ag inactive.
`O=C(O)c1ccccc1-c1ccc(C=C2C(=O)N(c3ccccc3)C(=S)N(c3ccccc3)C2=O)o1` gave MrgX1 allo act inactive, RGS4 block inactive, MrgX1 antag inactive, RGS4 act inactive and MrgX1 ag inactive.
